# In PubChem BioAssay:
# Activity calls are given as the source filed them.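 The calls were made as follows, unless noted: active = viability at or under a set limit in both replicates, limit being median viability minus 3 SD (cut at about 48% in these data, passing the limit was not always enough); inconclusive = at or under the limit in just one replicate; inactive = at or above the limit in both replicates.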
# Tests used:
# [1] = reducers of endogenous Her2 protein level, primary screen, SKBR3 breast tumor cells, AlphaScreen, ATP viability (AID 461;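 active = Her2 level under about 52% in both replicate screens, with viability over 70% of control, limit read from the data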;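 as to Her2 level: lower value means less Her2 protein in the cells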;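 as to viability: percent of carrier control wells set as 100% viability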); conditions: 18-24 h, measured here: SKBR3 viability, ATP luminescence, at 10 µM
# [2] = target: Receptor tyrosine-protein kinase erbB-2 (Homo sapiens) (UniProt P04626); assay: as above; conditions: 18-24 h, at 10 µM, stronger effect = lower value
# [3] = SK-BR-3 cell growth inhibitors, pilot screen, 24 h, human (AID 572;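 active = viability at or below 10% of carrier control in both of two separate runs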;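 also: compound exposure lasted between 18 and 24 h rather than exactly 24 h; 100% = carrier-treated control wells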); conditions: SK-BR-3 viability, CellTiter-Glo luminescence, at 10 µM, stronger effect = lower value
# [4] = HUVEC growth inhibition – cell-based, human, primary screen (AID 575;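 active = viability at or below 30% in both replicate assays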;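 also: 100% = median of untreated cell wells with 0.1% DMSO on each plate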); conditions: HUVEC proliferation, CellTiter-Glo luminescence, 72 h; at 10 µM; stronger effect = lower value
# Outline: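 Assay system: primary human umbilical vein endothelial cells / Buffer or medium: endothelial basal medium with 2% FBS plus growth supplements / Compound dosing: one dose, 10 µM final, 0.1% DMSO / Timing: 72 h treatment at 37 °C / Signal: CTG luminescence / Benchmarks: 32 DMSO-only cell-control wells (high), 32 MePR drug-control wells (low) per plate / Plate: collagen-coated 384-well format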
# [5] = growth inhibitors of H69AR lung tumor, primary screen, human, duplicate replicates (AID 580); conditions: H69AR lung tumor cells viability, ATP luminescence, 72 h; at 10 µM; stronger effect = lower value;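 also: 100% = mean luminescence of untreated wells and 0% = no signal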
# [6] = reversal of MRP1-mediated doxorubicin resistance, pilot screen, H69AR cells, doxorubicin co-treatment (AID 601;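 active = viability loss from added drug above about 55%, and viability with drug at most 40%, in both replicates, limit read from the data, passing the limit was not always enough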); conditions: CellTiter-Glo, 72 h, at 10 µM; for differential viability (reversal): stronger effect = higher value
# [7] = 384-well plate pilot, post-Golgi transport modulator project, inhibition of yeast transport mutant growth (AID 636; in the data active = inhibition above about 31%); conditions: absorbance 615 nm, about 18 h, stronger effect = higher value
# [8] = growth suppression of yeast trafficking mutant, preliminary HTS, modulators of trafficking downstream of Golgi apparatus project, 1536-format plate, OD 615 nm (AID 637; in the data active = inhibition above about 30%); conditions: yeast transport mutant growth, absorbance 615 nm, 18 h; stronger effect = higher value
# [9] = H69AR cells + 2 uM doxorubicin, measured here: viability with 2 uM doxorubicin, stronger effect = lower value
# [10] = H69AR cells, compound alone cytotoxicity
# Receptor tyrosine-protein kinase erbB-2 (Homo sapiens), sequence (P04626 whole entry, looked up): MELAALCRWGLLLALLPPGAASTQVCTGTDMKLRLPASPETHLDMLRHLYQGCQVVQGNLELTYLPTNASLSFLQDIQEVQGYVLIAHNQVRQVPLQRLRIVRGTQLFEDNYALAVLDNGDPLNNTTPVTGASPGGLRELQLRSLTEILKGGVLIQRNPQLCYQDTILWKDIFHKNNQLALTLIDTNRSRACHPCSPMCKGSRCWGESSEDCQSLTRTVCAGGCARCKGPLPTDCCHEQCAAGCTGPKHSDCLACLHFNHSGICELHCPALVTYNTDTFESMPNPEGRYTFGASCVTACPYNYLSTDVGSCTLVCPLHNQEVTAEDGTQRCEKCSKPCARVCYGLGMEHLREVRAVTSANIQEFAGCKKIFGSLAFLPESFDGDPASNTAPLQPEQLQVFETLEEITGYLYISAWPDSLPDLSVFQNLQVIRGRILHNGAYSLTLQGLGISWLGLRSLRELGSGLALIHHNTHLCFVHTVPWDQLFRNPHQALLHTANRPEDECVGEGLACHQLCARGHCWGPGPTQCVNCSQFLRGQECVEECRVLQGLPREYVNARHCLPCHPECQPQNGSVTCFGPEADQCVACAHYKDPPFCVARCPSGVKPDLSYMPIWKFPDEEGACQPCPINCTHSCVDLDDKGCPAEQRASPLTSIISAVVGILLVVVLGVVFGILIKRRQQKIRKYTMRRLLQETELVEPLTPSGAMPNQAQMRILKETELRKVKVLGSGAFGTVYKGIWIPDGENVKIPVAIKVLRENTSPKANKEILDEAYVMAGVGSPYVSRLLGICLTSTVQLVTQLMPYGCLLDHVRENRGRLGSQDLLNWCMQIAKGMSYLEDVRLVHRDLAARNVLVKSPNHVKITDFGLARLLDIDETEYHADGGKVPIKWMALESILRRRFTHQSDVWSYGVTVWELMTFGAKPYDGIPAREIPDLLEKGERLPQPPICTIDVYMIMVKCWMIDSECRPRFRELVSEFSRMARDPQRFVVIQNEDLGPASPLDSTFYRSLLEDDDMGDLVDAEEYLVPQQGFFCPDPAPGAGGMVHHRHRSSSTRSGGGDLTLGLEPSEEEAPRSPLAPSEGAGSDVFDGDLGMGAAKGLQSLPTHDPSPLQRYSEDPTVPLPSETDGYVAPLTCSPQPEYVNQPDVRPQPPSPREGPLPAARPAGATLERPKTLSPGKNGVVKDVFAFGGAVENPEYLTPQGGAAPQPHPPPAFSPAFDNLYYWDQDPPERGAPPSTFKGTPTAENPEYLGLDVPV
Structure (SMILES),viability [1],Her2 level [2],viability [3],viability [4],viability [5],differential viability (reversal) ([6]; H69AR cells + 2 uM doxorubicin),"viability [6, 9]","viability [6, 10]",inhibition [7],inhibition [8]
COc1ccc(-c2noc(CN3C(=O)c4ccccc4C3=O)n2)cc1,102%,108% (inactive),102% (inactive),97.5% (inactive),102% (inactive),5.23% (inactive),96.4%,102%,-0.92% (inactive),11.3% (inactive)
CC(C)COc1ccc(C(=O)OCCN2CCOCC2)cc1,98.5%,101% (inactive),98.5% (inactive),118% (inactive),98.2% (inactive),2.9% (inactive),95.3%,98.2%,-2.86% (inactive),-3.65% (inactive)
CCOc1ccc(/C=N/n2cnnc2)cc1,101%,94.5% (inactive),101% (inactive),78.8% (inactive),96.7% (inactive),7.86% (inactive),88.9%,96.7%,-0.52% (inactive),-3.93% (inactive)
Cc1ccc(CCNC(=O)C2CCN(S(=O)(=O)c3cccc4nsnc34)CC2)cc1,93.5%,108% (inactive),93.5% (inactive),107% (inactive),95.6% (inactive),-3.61% (inactive),99.2%,95.6%,2.13% (inactive),0.33% (inactive)
CC1CCN(C(=S)c2ccccc2O)CC1,116%,105% (inactive),116% (inactive),92.8% (inactive),89% (inactive),-0.9% (inactive),89.9%,89%,-5.2% (inactive),-6.29% (inactive)
CC(C)CN(CC(C)C)C(=O)C12CCC(C)(C(=O)C1)C2(C)C (stereo not given),74%,103% (inactive),74% (inactive),110% (inactive),96.8% (inactive),12.3% (inactive),84.4%,96.8%,1.33% (inactive),-7.62% (inactive)
Cc1cc(C)c2c(n1)nn1c(NCCCN3CCOCC3)cc(C)nc21,106%,79% (inactive),106% (inactive),98.8% (inactive),97.7% (inactive),7.13% (inactive),90.6%,97.7%,-5.54% (inactive),2.38% (inactive)
CC(=O)N1CCc2cc(S(=O)(=O)CCC(=O)Nc3cccc(F)c3)ccc21,109%,104% (inactive),109% (inactive),97.3% (inactive),93.8% (inactive),13.1% (inactive),80.7%,93.8%,-4.74% (inactive),-1.5% (inactive)
Cn1c(=O)c2c3c(sc2n2c(SCC(=O)c4ccc(Cl)cc4)nnc12)COC(C)(C)C3,119%,102% (inactive),119% (inactive),76.6% (inactive),79.7% (inactive),23.3% (inactive),56.4%,79.7%,-0.91% (inactive),-2.7% (inactive)
c1ccc(-c2n[nH]c3ccccc23)cc1,118%,85% (inactive),118% (inactive),84.9% (inactive),103% (inactive),11.4% (inactive),91.9%,103%,-3.55% (inactive),2.1% (inactive)
CC1CN(CC(O)COc2ccc(C(C)C)cc2)CC(C)O1 (stereo not given),93%,94.5% (inactive),93% (inactive),94.9% (inactive),76.2% (inactive),3.78% (inactive),72.4%,76.2%,18.6% (inactive),6% (inactive)
Cc1cc(C)c2cc(CN(CC3CCCO3)C(=O)NC3CCCCC3)c(=O)[nH]c2c1 (stereo not given),78.5%,89.5% (inactive),78.5% (inactive),92% (inactive),73.4% (inactive),-2.42% (inactive),75.8%,73.4%,-0.13% (inactive),15.8% (inactive)
COc1ccccc1CCNC(=O)C1CCCO1 (stereo not given),108%,97% (inactive),108% (inactive),92.1% (inactive),98.9% (inactive),7.17% (inactive),91.7%,98.9%,-6.18% (inactive),-11.3% (inactive)
CC(=O)Nc1ccc(-c2cc3ccccc3o2)cc1,103%,89% (inactive),103% (inactive),82.4% (inactive),95.9% (inactive),12% (inactive),83.9%,95.9%,-6.44% (inactive),-5.08% (inactive)
CCn1c(=O)cc(SCC(=O)Nc2ccc3c(c2)OCO3)c2ccccc21,97%,88% (inactive),97% (inactive),64.1% (inactive),87.9% (inactive),3.51% (inactive),84.4%,87.9%,-2.5% (inactive),-10.5% (inactive)
COC(=O)c1cc(OC)c(OC)cc1NC(=O)CC1CCCCC1,104%,96.5% (inactive),104% (inactive),99.3% (inactive),103% (inactive),9.91% (inactive),93.6%,103%,0.79% (inactive),-2.9% (inactive)
CC(=O)n1nc(-c2ccco2)nc1SCc1ccccc1,77%,103% (inactive),77% (inactive),97.2% (inactive),98.7% (inactive),14.9% (inactive),83.8%,98.7%,1.54% (inactive),0% (inactive)
O=C(Cn1ccc2ccccc2c1=O)NCCC(=O)N1CCN(C2CCCCC2)CC1,99.5%,86.5% (inactive),99.5% (inactive),96.6% (inactive),104% (inactive),22.2% (inactive),81.7%,104%,-3.2% (inactive),2.13% (inactive)
CCc1ccc(NS(=O)(=O)c2ccc3[nH]cc(C(=O)N4CCCCC4)c(=O)c3c2)cc1,124%,92% (inactive),124% (inactive),102% (inactive),89.6% (inactive),5.6% (inactive),84%,89.6%,-5.66% (inactive),-0.81% (inactive)
CCOC(=O)n1c(SCC(=O)N(CC)CC)nc2ccccc21,118%,97.5% (inactive),118% (inactive),105% (inactive),101% (inactive),15.7% (inactive),85.7%,101%,-3.51% (inactive),1.11% (inactive)
CCOC(=O)CCC(=O)Nc1ccc(S(=O)(=O)N2CCCC2)cc1,94.5%,102% (inactive),94.5% (inactive),105% (inactive),102% (inactive),5.38% (inactive),96.3%,102%,-3.68% (inactive),-4.6% (inactive)
COc1ccc(CC(=O)OCn2nnc3ccccc3c2=O)cc1,101%,86% (inactive),101% (inactive),90.5% (inactive),98% (inactive),-3.25% (inactive),101%,98%,-5.6% (inactive),-5.56% (inactive)
O=C(CCNC(=O)Cn1ccc2ccccc2c1=O)NCCN1CCN(c2ccccc2F)CC1,96%,92% (inactive),96% (inactive),99.2% (inactive),88.1% (inactive),9.11% (inactive),79%,88.1%,-4.87% (inactive),-1.45% (inactive)
O=C1NC(=O)C2(CCC(C(=O)O)C2)N1 (stereo not given),93.5%,84% (inactive),93.5% (inactive),96.4% (inactive),94.2% (inactive),-0.33% (inactive),94.5%,94.2%,-5.73% (inactive),2.46% (inactive)
Nc1c(C(=O)NCc2ccco2)nnn1Cc1ccccc1,85.5%,102% (inactive),85.5% (inactive),92.1% (inactive),96% (inactive),0.935% (inactive),95.1%,96%,-6.32% (inactive),3.33% (inactive)
Cc1coc(NC(=O)CSc2nc(-c3ccncc3)cc(C(F)(F)F)c2C#N)n1,106%,71% (inactive),106% (inactive),79% (inactive),71.8% (inactive),1.41% (inactive),70.4%,71.8%,-2.5% (inactive),0.73% (inactive)
CCn1c(SCC(=O)c2ccc(Cl)cc2)nnc1-c1ccoc1C,118%,104% (inactive),118% (inactive),98.2% (inactive),93.6% (inactive),4% (inactive),89.6%,93.6%,-2.84% (inactive),-0.98% (inactive)
CCOc1ccccc1N1CCN(C(=O)c2ccncc2)CC1,97%,100% (inactive),97% (inactive),90.2% (inactive),93.6% (inactive),13.4% (inactive),80.2%,93.6%,-2.99% (inactive),-9.34% (inactive)
Cc1cccc(NC(=O)c2cc3ccccc3o2)c1,142%,114% (inactive),142% (inactive),75.8% (inactive),86.3% (inactive),8.2% (inactive),78.1%,86.3%,-7.4% (inactive),-1.27% (inactive)
